Here are results for eight molecules from PMC6396188 (ACS Central Science, 2019).

Where no end group is shown, it is not given here. ROX = carboxy-X-rhodamine

Experiment [1] has as its target T1, IL-1β (Homo sapiens, UniProt P01584). Kind of experiment: On-bead binding assay by fluorescence microscopy. Particulars: on PEGA beads, 50 nM ROX-IL-1β. An outline of the steps:
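Human IL-1β came from a codon-optimised gene with an N-terminal His-tag, expressed in E. coli BL21(DE3) and purified by Ni-NTA then size exclusion in PBS. It was labelled with 3 equiv ROX-NHS for 1 h at room temperature, excess dye removed on G-25 gel filtration, and quantified by 660 nm protein assay. Acetylated beads without β-body served as negative control. ROX read at 560/14 nm excitation and 605/52 nm emission.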

A further experiment concerns IL-1α. Kind of experiment: On-bead binding specificity test. On the set-up: species or system human. Particulars: 50 nM ROX-IL-1α, PEGA beads, Figure 4B.
In another experiment the test system is IL-2. Kind of experiment: Sandwich assay for IL-2. The experiment is classed as binding, human. Particulars: for detection of IL-2 in sandwich assay: capture bead-4 plus detection ROX-5, 50 nM IL-2, deionized water; for bead fluorescence in sandwich assay before protein addition: capture bead-4 plus detection ROX-5, deionized water, no IL-2.
For experiment [2], the target named is T1, IL-1β. As to the kind of experiment: Sandwich assay for IL-1β. The experiment is classed as binding. Particulars: capture 10 with detection ROX-2, 50 nM IL-1β, deionized water.
Experiment [3] can be described thus: Unspecific interaction between capture and detection β-body. The experiment is classed as binding. A digest of the protocol:
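Capture β-body was covalently linked to PEGA1900 beads and mixed in solution with purified ROX-labelled detection β-body, with no target protein added. For the IL-1β pair, incubation was in deionised water in glass vials for 3 h. Beads were then imaged by wide-field fluorescence microscopy for ROX at 560/14 nm excitation and 605/52 nm emission.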

A further experiment concerns IL-6. As to the kind of experiment: Sandwich assay for IL-6. The experiment is classed as binding, human. The conditions noted are these: capture 6 / ROX-labeled 7, with 0.05–0.1 M urea, 20 nM IL-6.
For experiment [4], the target named is T2, GFP (Aequorea victoria, UniProt P42212, F64L/H231L/S65T). Kind of experiment: Binding of GFP from E. coli cell lysate to β-body beads. Particulars: beads with lysed E. coli cells expressing GFP. An outline of the steps:
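PEGA beads carrying the test compound incubated with lysed E. coli cells expressing GFP. Bead-bound GFP imaged by wide-field fluorescence microscopy (ex 482/18 nm, em 520/28 nm). For capture, beads washed with water, bound GFP eluted with PBS, and the eluate analysed by SDS-PAGE alongside the whole-cell lysate.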

Experiment [5] addresses T2, GFP. As to the kind of experiment: On-bead microplate equilibrium binding assay, GFP. An outline of the steps:
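Three equal-sized PEGA beads bearing the test compound per well, in triplicate. Purified His-tagged GFP in Milli-Q water, two-fold serial dilutions from 20 μM. Incubated overnight at room temperature to equilibrium. Per-bead fluorescence quantified by microscopy (1 ms exposure, GFP filter set). Kd from a one-site specific binding nonlinear regression fit; points average 3–6 measurements.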

The target in experiment [6] is T2, GFP. As to the kind of experiment: Affinity purification of GFP from cell lysate on PEGA-β-body column, SDS-PAGE. Particulars: packed PEGA column, washed with water, eluted with PBS. An outline of the steps:
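GFP from Aequorea victoria, with an N-terminal His-tag, was expressed in E. coli BL21(DE3) from a pET plasmid. Culture was in LB with 100 μg/mL ampicillin at 37 °C to mid-exponential phase, then induced with 1 mM IPTG for 18 h at 20 °C. Cells were lysed in 50 mM Tris, 0.5 M NaCl, pH 8.0 with lysozyme and sonication, then clarified. SDS-PAGE gels were Coomassie-stained.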

In experiment [7] the target is T2, GFP. As to the kind of experiment: On-bead binding assay by fluorescence microscopy. Particulars: on PEGA beads, 50 nM GFP. A digest of the protocol:
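Recombinant N-terminally His-tagged GFP expressed in E. coli BL21(DE3), purified by Ni-NTA then size exclusion in PBS pH 7.4. Concentration from A490 (ε 55 000 M–1 cm–1). PEGA beads bearing the test compound placed in microplate wells with 50 nM GFP. N-acetylated beads served as negative control. Bead fluorescence imaged by microscopy (ex 482/18 nm, em 520/28 nm).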

Experiment [8] addresses T1, IL-1β. As to the kind of experiment: On-bead microplate equilibrium binding assay, IL-1β. An outline of the steps:
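Human IL-1β, N-terminal His-tag, expressed in E. coli BL21(DE3), purified by Ni-NTA and size exclusion. Labelled with 3 equiv ROX-NHS for 1 h at room temperature, free dye removed on G-25. Three compound-bearing PEGA beads per well, in triplicate. Two-fold dilutions from 10 μM in 5 mM phosphate buffer, overnight incubation. ROX fluorescence imaged at 2 ms exposure. Kd from one-site nonlinear fit.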

Experiment [9] addresses human recombinant IL-2 (ProSpec) (human, UniProt P60568 21-153). As to the kind of experiment: on-bead fluorescence microscopy.

human recombinant IL-2 (ProSpec), sequence (P60568 21-153): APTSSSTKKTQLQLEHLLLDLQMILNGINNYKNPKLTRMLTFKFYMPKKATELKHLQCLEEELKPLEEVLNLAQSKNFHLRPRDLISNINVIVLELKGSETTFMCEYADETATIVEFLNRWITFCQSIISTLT

Turning to ETDTYTETYPGRTITWTITDG [β-body 2], the “binding of ROX-labeled IL-1β to β-body beads” value at IL-1β [1] was “binding was observed”. The “binding of ROX-labeled IL-1α to β-body beads (specificity)” value in the experiment on IL-1α is “no interaction”.
Turning to NTVTNTMTRPGVTETVTQTDG [β-body 4], in the experiment with IL-2, the “detection of IL-2 in sandwich assay” value was “fluorescent beads were then observed exclusively after addition of 50 nM of IL-2” and the “bead fluorescence in sandwich assay before protein addition” value was “no observation of fluorescence on the beads”.
Turning to ROX-ETDTYTETYPGYTSTWTITDG [ROX-2], the “detection of IL-1β in sandwich assay” value at IL-1β [2] is given as “enabled us to also detect IL-1β in nanomolar concentrations”. Moreover, the “unspecific binding of detection peptide to capture peptide” value in experiment [3] (ROX-labeled 2 / capture 3 (IL-1β pair)) is listed as “could not be prevented without affecting at the same time the binding of IL-1β”.
With ROX-TMTDTDTYPGFTDTLTHAG [ROX-7], the “fluorescence from beads with IL-6 added” value with IL-6 was “remained strongly fluorescent”. Further, the “unspecific interaction between capture and detection peptide at surface of beads” value in [3] (capture 6 / ROX-labeled 7 (IL-6 pair), no urea) is reported as “some unspecific interaction”.
Regarding ROX-TRTLTYTEPGITQTKTEAG [ROX-5], in the experiment on IL-2, the “detection of IL-2 in sandwich assay” value was “fluorescent beads were then observed exclusively after addition of 50 nM of IL-2” and the “bead fluorescence in sandwich assay before protein addition” value is listed as “no observation of fluorescence on the beads”.
In general, Kd refers to a measure of binding affinity in units of concentration. As to TETKTVTITRPKMTWTFTHTVTG [β-body 1], on GFP [4], the “binding of GFP from cell lysate” value was “binding was observed” and the “transfer of fluorescence from lysate to beads” value was “quantitatively transferred from the lysate to the beads”. The molecule further showed an equilibrium dissociation constant (Kd) on GFP [5] of 184 ± 28.6 nM. At GFP [6], the “purification of GFP from cell lysate” value is reported as “a significant up-concentration of GFP was achieved with removal of the majority of other proteins in the cell lysate”. At GFP [7], the “binding of GFP to β-body beads” value is listed as “binding was observed”.
On IL-1β [8], TWTETYTWTEPGDTQTLTITNTG [β-body 3] registered a Kd of 610 ± 50 nM.
Regarding {ROX}-TRTLTYTEPGITQTKTEAG (designed binder) [ROX-labeled β-body 5], in experiment [9], the binding result was “binds”.
